From ChEMBL document CHEMBL1155472, “Versatile synthesis of new cytotoxic agents structurally related to hemiasterlins” (Bioorg Med Chem Lett, 2010)
The source made the active and inactive calls. The rule behind the calls is not given here.

What was measured:
UCI101 = test: Cytotoxicity against human UCI101 cells at 1 mM after 2 days by Alamar blue staining; type: functional, cell-based
Method in brief: (§1)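 UCI-101 human ovarian cancer cells and N1–S1 rat hepatoma cells were exposed to a range of concentrations for 2 days. Growth suppression was read by Alamar blue staining, with each concentration run in triplicate, and plotted against concentration.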

N1S1 = test: Cytotoxicity against rat N1S1 cells at 1 mM after 2 days by Alamar blue staining; type: functional, cell-based; method in brief: as §1
[1] = Cytotoxicity against rat N1S1 cells after 2 days by Alamar blue staining; type: functional, cell-based; details: N1-S1, 48 h; method in brief: as §1
[2] = Cytotoxicity against human UCI101 cells after 2 days by Alamar blue staining; type: functional, cell-based; details: UCI101, 48 h; method in brief: as §1
[3] = Cell cycle arrest in human UCI101 cells assessed as accumulation at G2 phase at 10 nM after 16 hrs using ethidium bromide staining by FACS analysis; type: functional, cell-based
[4] = Cell cycle arrest in human UCI101 cells assessed as accumulation at G2 phase at 25 nM after 16 hrs using ethidium bromide staining by FACS analysis; type: functional, cell-based
[5] = Inhibition of tubulin polymerization at 5 uM
Method in brief: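 Tubulin polymerization was run with a commercial polymerization assay kit, and polymerization curves were recorded over time. Colchicine and paclitaxel were run alongside as reference controls.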

[6] = Cell cycle arrest in human UCI101 cells assessed as accumulation at G2 phase at 20 nM after 16 hrs using ethidium bromide staining by FACS analysis; type: functional, cell-based

Row | SMILES | Activity (UCI101) | Activity (N1S1) | IC50 [1] | IC50 [2] | Activity [3] | Activity [4] | Activity [6] | further results
1 | C/C(=C\[C@H](C(C)C)N(C)C(=O)[C@@H](NC(=O)C(C)NC1CCCCC1)C(C)(C)C)C(=O)O (mixture of isomers) | Not toxic | Not toxic |  |  |  |  |  | 
2 | C/C(=C\[C@H](C(C)C)N(C)C(=O)[C@@H](NC(=O)C(C)NC(C)(C)c1ccc2ccccc2c1)C(C)(C)C)C(=O)O (stereo partly drawn) |  |  | 200 nM | 200 nM |  |  |  | 
3 | CC(NC(C)(C)c1ccccc1)C(=O)N[C@H](C(=O)N(C)c1cccc(C(=O)O)c1)C(C)C (stereo partly drawn) | Not toxic | Not toxic |  |  |  |  |  | 
4 | C/C(=C\[C@H](C(C)C)N(C)C(=O)[C@@H](NC(=O)[C@@H](C)NC(C)(C)c1ccccc1)C(C)C)C(=O)O |  |  |  | 20 nM | 4.7% | 12% | 11% | inhibition [5]: Active
5 | C/C(=C\[C@H](C(C)C)N(C)C(=O)[C@@H](NC(=O)[C@@H](C)NC(C)(C)c1ccccc1)C(C)(C)C)C(=O)O |  |  | 20 nM |  | Active | Active | Active | Activity [5]: Active
6 | C/C(=C\[C@H](C(C)C)N(C)C(=O)[C@@H](NC(=O)[C@H](C)NC(C)(C)c1ccccc1)C(C)(C)C)C(=O)O |  |  | 200 nM | 200 nM |  |  |  | 
